The values that follow come from PubChem BioAssay.

Experiment [1] is described as follows: inhibitors of TNFa-induced NFkB p65 translocation, primary screen, imaging, HUVEC, MLSMR starter and 10KST1 sets (AID 438).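 Further: compound added about 3h40 before a 20 min TNFalpha stimulation.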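 On inhibition: signal is the nuclear over cytoplasmic p65 intensity ratio per well.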 The conditions noted are these: HUVEC TNFa-induced p65 nuclear translocation; cell count: measured here: nuclei count (cytotoxicity indicator), at 2.08 µM; inhibition: at 2 µM, stronger effect = higher value, 0% TNFa-plus-vehicle, 100% no-TNFa wells.

Experiment [2] is described as follows: inhibitors of mutant huntingtin aggregation, primary screen, imaging, exon1htt(103Q)mCFP cells, high-content imaging (AID 483;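 active means visual image review flags a hit and inhibition of aggregation exceeds 20%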;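 further: compound exposure lasted 3 days before fixation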;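 on nuclei count: percent of the per-plate median nuclei count of sample wells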). The following applies: exon1htt(103Q)mCFP cell line, aggregate imaging, at 2 µM; inhibition of aggregation: stronger effect = higher value; nuclei count: measured here: cell count, toxicity.
Experiment [3] in a line: inhibitors of E-selectin induction by TNFa, primary screen, imaging, HUVEC, immunofluorescence, MLSMR starter and 10KST1 sets (AID 487;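 active means visually confirmed hit in the image check and inhibition above 20%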;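 on inhibition: signal is fraction of cell area covered by stained E-selectin grains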;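 on nuclei count: 100% = median nuclei count of all wells on the same plate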). The conditions noted are these: HUVEC TNFalpha-induced E-selectin immunofluorescence imaging, at 2 µM; inhibition: stronger effect = higher value; nuclei count: measured here: cell number, toxicity.
Experiment [4] deals with Voltage-gated potassium channel subunit beta-2 (Rattus norvegicus) (UniProt P62483). As to the kind of experiment: KvBeta enzyme negative modulators, primary screen, biochemical, NADPH fluorescence (AID 622;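 active means fluorescence slope higher than the sample average by over 3 SD, cut at about -0.22 in these data, passing the limit was not always enough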;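 further: slope of raw intensity against log time taken from 70 to 1610 s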). The conditions noted are these: recombinant KvBeta, 4-cyanobenzaldehyde reduction, at 10 µM, stronger effect = higher value.
Voltage-gated potassium channel subunit beta-2 (Rattus norvegicus), sequence (P62483 whole entry, looked up): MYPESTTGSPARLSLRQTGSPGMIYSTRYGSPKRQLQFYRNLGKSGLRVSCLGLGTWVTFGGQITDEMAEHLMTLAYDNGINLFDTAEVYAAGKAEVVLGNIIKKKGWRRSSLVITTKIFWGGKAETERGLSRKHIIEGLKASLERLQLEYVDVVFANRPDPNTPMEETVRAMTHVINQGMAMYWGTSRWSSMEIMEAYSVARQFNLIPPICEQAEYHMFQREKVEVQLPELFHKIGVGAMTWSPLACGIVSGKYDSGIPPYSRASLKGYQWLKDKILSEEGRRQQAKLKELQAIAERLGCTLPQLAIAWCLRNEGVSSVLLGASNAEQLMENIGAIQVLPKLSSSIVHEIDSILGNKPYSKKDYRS
For experiment [5] the target is unchanged. In words: KvBeta positive modulators, primary screen, biochemical, NADPH fluorescence (AID 623;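 active means NADPH fluorescence slope more negative than the mean of all samples by about 3 SD, 99.7% confidence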;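 further: fluorescence intensity change per second fitted from 20 to 320 s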). The following applies: Recombinant KvBeta, NADPH fluorescence decrease slope, 10 min; at 10 µM; stronger effect = lower value.
In experiment [6] the target is Muscarinic acetylcholine receptor M4 (Homo sapiens) (UniProt P08173). In words: compounds altering M4/GIRK thallium flux, either direction, primary screen, M4 allosteric agonist project, cell-based, HEK293 M4/GIRK, BTC-AM (AID 625;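 active means fluorescence slope after compound addition differing from the mean of all tested samples at 99.7% confidence, mostly higher but some lower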;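 further: thallium influx through GIRK channels coupled to M4 in HEK293 cells with BTC-AM dye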). The following applies: at 10 µM, actives lie on both sides. Summed up:
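assay system = HEK293 cells with M4 receptor and GIRK channels | medium = pH 7.3 thallium assay buffer | doses = 10 µM final, single point | timing = cells overnight at 37 °C, BTC-AM loading 1 h, reads 2 min total | signal = BTC-AM fluorescence, 1 Hz kinetic reads | read-out = post-addition slope, 15–24 s, of baseline-normalized fluorescence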

Experiment [7] is described as follows: inhibitors of Sendai virus-induced IRF3 signaling, primary screen, TLR/RLR signaling modifier project, cell-based, Sendai virus stimulus, luciferase, 10K MLSCN set (AID 602276;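 active means inhibition at or above 50% at 10 µM; inactive means inhibition below 50%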;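 further: firefly luciferase from ISG56 promoter only with Renilla not read in this screen; 0% = Sendai virus plus DMSO and 100% = medium plus DMSO without virus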). The following applies: HEK293 RL24 IRF3 luciferase reporter, at 10 µM, stronger effect = higher value. (In general: Reporter assays use an easily measured gene product as a stand-in for the process of interest.)

The nature of experiment [8]: inhibitors of poly I:C-induced TLR3 signaling, primary screen, cell-based, poly I:C stimulus, luciferase, 10K MLSCN set (AID 602277;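 active means inhibition of the reporter signal at or above 50%; inactive means inhibition below 50%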). The following applies: HEK293-TLR3 RL24 IRF3 luciferase reporter, at 10 µM, stronger effect = higher value.

Each structure is given as a SMILES string. Activity calls are given as the source filed them.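 How the source made its calls, unless noted: active means inhibition above 20% together with a positive visual image hit; inconclusive means visual image hit but inhibition not above 20%; inactive means no visual image hit.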

Muscarinic acetylcholine receptor M4 (Homo sapiens), sequence (P08173 whole entry, looked up): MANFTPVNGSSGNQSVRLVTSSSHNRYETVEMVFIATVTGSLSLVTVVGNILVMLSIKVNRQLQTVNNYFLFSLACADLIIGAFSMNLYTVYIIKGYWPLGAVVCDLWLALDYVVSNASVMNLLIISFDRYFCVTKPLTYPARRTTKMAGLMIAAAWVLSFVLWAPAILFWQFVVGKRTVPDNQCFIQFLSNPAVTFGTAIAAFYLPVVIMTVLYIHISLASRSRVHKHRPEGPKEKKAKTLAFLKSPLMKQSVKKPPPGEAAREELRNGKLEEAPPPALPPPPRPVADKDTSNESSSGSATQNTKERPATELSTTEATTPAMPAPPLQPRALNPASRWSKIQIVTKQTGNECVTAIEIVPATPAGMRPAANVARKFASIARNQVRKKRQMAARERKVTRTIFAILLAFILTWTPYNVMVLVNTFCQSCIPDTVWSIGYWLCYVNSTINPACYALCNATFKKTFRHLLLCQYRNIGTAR

Consider `COc1ccccc1NS(=O)(=O)c1ccc(NC(=O)c2nc3ncccn3n2)cc1`, for which the cell count in experiment [1] is 266. In addition, the inhibition – broadly, the change of the read-out against control, counted positive when it falls – was 8.8% (inactive) in experiment [1], -14% (inactive) in experiment [3], 17.6% (inactive) in experiment [7] and 13.9% (inactive) in experiment [8]. For the same molecule, the inhibition of aggregation in experiment [2] was 8.5% (inactive). Further, the nuclei count amounted to 86.7% in experiment [2] and 93% in experiment [3]. Further, the fluorescence slope in experiment [4] was -0.571 (inactive); in experiment [6], 0.0057 (inactive). Moreover, the NADPH fluorescence slope in experiment [5] was -7.6e-05 (inactive).
On to `CCOc1cccc(OCCOCCN2CCCC2)c1`, for which the cell count in experiment [1] is 802. Also, the inhibition in experiment [1] was 0.5% (inactive); in experiment [3], -29.7% (inactive); in experiment [7], 14.6% (inactive); in experiment [8] it was 13.2% (inactive). In addition, the inhibition of aggregation in experiment [2] was 2.1% (inactive). Moreover, the figures for the nuclei count in experiment [2] and in experiment [3] were 79.5% and 103%, respectively. Besides, the fluorescence slope in experiment [4] was -0.229 (inactive); in experiment [6], 0.00581 (inactive). Moreover, the NADPH fluorescence slope in experiment [5] was -1.9e-05 (inactive).
`CS(=O)(=O)N(CC(=O)NCc1ccccn1)c1ccc2c(c1)OCCO2`: the cell count in experiment [1] amounted to 755. Besides, the inhibition in experiment [1] was -7.5% (inactive); in experiment [3], 26% (inactive); in experiment [7], 14.9% (inactive); in experiment [8], 15.8% (inactive). Also, the inhibition of aggregation in experiment [2] was 13% (inactive). The nuclei count came to 101% in experiment [2] and 78.9% in experiment [3]. The fluorescence slope is -0.515 (inactive) in experiment [4] and 0.00626 (inactive) in experiment [6]. The NADPH fluorescence slope in experiment [5] is -4.7e-06 (inactive).
In the case of `COC(=O)c1cc(NS(=O)(=O)c2ccc3c(c2)CCC(=O)N3)cc(C(=O)OC)c1`, in experiment [1], the cell count is 384. Also, the inhibition in experiment [1] was -2.9% (inactive); in experiment [3], -255% (inactive); in experiment [7] it was -11.6% (inactive); in experiment [8] it was 79.6% (active). For the same molecule, the inhibition of aggregation in experiment [2] is -24.1% (inactive). For the same molecule, the values for the nuclei count in experiment [2] and in experiment [3] were 108% and 115%, respectively. The fluorescence slope is -0.464 (inactive) in experiment [4] and 0.00663 (inactive) in experiment [6]. Also, the NADPH fluorescence slope in experiment [5] is 2.6e-05 (inactive).
In the case of `Cc1noc(C)c1S(=O)(=O)NCCN1CCN(c2ccccc2)CC1`, the cell count in experiment [1] came out at 413. Moreover, the inhibition in experiment [1] was -5.2% (inactive); in experiment [3], -42.6% (inactive); in experiment [7] it was 12.9% (inactive); in experiment [8] it was 20.2% (inactive). For the same molecule, the inhibition of aggregation in experiment [2] was -8.9% (inactive). Besides, the nuclei count in experiment [2] turned out to be 118%; in experiment [3], 141%. Besides, the fluorescence slope in experiment [4] is -0.546 (inactive); in experiment [6] it was 0.0066 (inactive). Moreover, the NADPH fluorescence slope in experiment [5] was 4.8e-05 (inactive).
On to `COCCCNC(=O)CCc1nc2cccnc2n1Cc1ccc(OC)cc1`, for which the cell count in experiment [1] was determined as 462. Besides, the inhibition was 4.3% (inactive) in experiment [1], -16.4% (inactive) in experiment [3], 14.4% (inactive) in experiment [7] and 1.17% (inactive) in experiment [8]. Besides, the inhibition of aggregation in experiment [2] is -13.4% (inactive). In addition, the nuclei count was found to be 124% in experiment [2] and 98.8% in experiment [3]. The fluorescence slope in experiment [4] is -0.286 (inactive); in experiment [6] it was 0.006 (inactive). Further, in experiment [5], the NADPH fluorescence slope is -2.5e-05 (inactive).
For `Cc1nc(C)c(C(=O)C2=C(O)C(=O)N(CCN3CCOCC3)C2c2cccnc2)s1` (stereo not given), in experiment [1], the cell count was found to be 256. Moreover, the inhibition in experiment [1] was -0.4% (inactive); in experiment [3] it was -7.1% (inactive); in experiment [7], 17.2% (inactive); in experiment [8] it was 22.7% (inactive). The inhibition of aggregation in experiment [2] was 22.5% (inactive). In addition, the results for the nuclei count in experiment [2] and in experiment [3] were 92.8% and 96.9%, respectively. The fluorescence slope in experiment [4] was -0.557 (inactive); in experiment [6], 0.0026 (inactive). Further, in experiment [5], the NADPH fluorescence slope is -0.000101 (inactive).
On to `Cc1cc(C)n(-c2nc(C)nc3c2cnn3-c2ccccc2)n1`, for which the cell count in experiment [1] came out at 427. For the same molecule, the inhibition in experiment [1] is 9.2% (inactive); in experiment [3], -60.5% (inactive); in experiment [7] it was 20.1% (inactive); in experiment [8], 20.4% (inactive). Moreover, the inhibition of aggregation in experiment [2] is -20.7% (inactive). Further, the nuclei count in experiment [2] was determined as 97.3%; in experiment [3], 114%. Moreover, the fluorescence slope in experiment [4] was -0.564 (inactive); in experiment [6], 0.0087 (inactive). For the same molecule, in experiment [5], the NADPH fluorescence slope was -3.8e-05 (inactive).
In the case of `CSc1ccccc1NS(=O)(=O)c1ccccc1`, in experiment [1], the cell count was 558. In addition, the inhibition was -1% (inactive) in experiment [1], -8.2% (inactive) in experiment [3], 13% (inactive) in experiment [7] and 12.9% (inactive) in experiment [8]. The inhibition of aggregation in experiment [2] was -14.6% (inactive). Besides, the nuclei count in experiment [2] came to 96.9%; in experiment [3], 105%. Further, the fluorescence slope is -0.454 (inactive) in experiment [4] and 0.00445 (inactive) in experiment [6]. Besides, in experiment [5], the NADPH fluorescence slope was 1.4e-05 (inactive).
With `c1coc(-c2nnc(-c3cccs3)o2)c1`, in experiment [1], the cell count worked out at 497. Further, the inhibition in experiment [1] was -1.7% (inactive); in experiment [3] it was -7.2% (inactive); in experiment [7], -25.9% (inactive); in experiment [8] it was -87.8% (inactive). Moreover, in experiment [2], the inhibition of aggregation is 13.3% (inactive). In addition, the values for the nuclei count in experiment [2] and in experiment [3] were 75% and 115%, respectively. Besides, the fluorescence slope was -0.51 (inactive) in experiment [4] and 0.00586 (inactive) in experiment [6]. Besides, the NADPH fluorescence slope in experiment [5] is -6.6e-07 (inactive).
